Molecular target: T1, HNE (Homo sapiens, UniProt P08246)
T1 sequence (P08246 30-247 limits assumed): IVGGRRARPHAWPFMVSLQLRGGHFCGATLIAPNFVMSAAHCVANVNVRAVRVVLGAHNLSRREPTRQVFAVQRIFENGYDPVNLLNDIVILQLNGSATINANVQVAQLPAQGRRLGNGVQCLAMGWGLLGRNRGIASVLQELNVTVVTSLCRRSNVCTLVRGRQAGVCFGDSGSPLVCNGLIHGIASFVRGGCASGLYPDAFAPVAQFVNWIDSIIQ
Test: HNE inhibition assay
Type: biochemical
Settings: not given
Procedure, shortened: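 Human neutrophil elastase (20 mU/mL) in 200 mM Tris–HCl pH 7.5, 0.01% BSA, 0.05% Tween-20, with test compound at varied concentrations (DMSO final 1%, top 50 µM). Reaction started with 25 µM substrate. Fluorescence (ex 355/em 460 nm) read every 30 s for 10 min at 25 °C. IC50 from % inhibition vs log concentration (≥6 points). Mean ± SD of three independent experiments.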

IC50 [µM]	Compound
3.8 ± 0.4	CCOC(=O)c1cn(C(=O)c2ccc(Cl)cc2)c2ccccc12 [2e, Ethyl 1-(4-chlorobenzoyl)-1H-indole-3-carboxylate]
12.2 ± 2.3	CCOC(=O)c1cn(C(=O)c2ccc(F)cc2)c2ccccc12 [2g, Ethyl 1-(4-fluorobenzoyl)-1H-indole-3-carboxylate]
45.3 ± 6.7	Cc1ccc(C(=O)n2cc(C(=O)Nc3ccccc3)c3ccccc32)cc1 [5c, 1-(4-methylbenzoyl)-N-phenyl-1H-indole-3-carboxamide]
21.6 ± 3.3	CCOC(=O)c1cn(C(=O)c2cccc(C)c2)c2ccc(Br)cc12 [7a, Ethyl 5-bromo-1-(3-methylbenzoyl)-1H-indole-3-carboxylate]
10.5 ± 1.7	CCOC(=O)c1cn(C(=O)c2ccc(C)cc2)c2cc(Br)ccc12 [7c, Ethyl 6-bromo-1-(4-methylbenzoyl)-1H-indole-3-carboxylate]
2.4 ± 0.4	CCOC(=O)c1cn(C(=O)c2cccc(C)c2)c2ccc([N+](=O)[O-])cc12 [7d, Ethyl 1-(3-methylbenzoyl)-5-nitro-1H-indole-3-carboxylate]
13.2 ± 1.8	CCOC(=O)c1cn(C(=O)c2ccc(C)cc2)c2ccc([N+](=O)[O-])cc12 [7e, Ethyl 1-(4-methylbenzoyl)-5-nitro-1H-indole-3-carboxylate]

Same assay, conditions: highest tested concentration 50 µM

HNE inhibitory activity (in words)	Compound
lack of activity	CCOC(=O)c1cn(-c2cccc(C)c2)c2ccccc12 [2a, Ethyl 1-(m-tolyl)-1H-indole-3-carboxylate]
inactive	CCOC(=O)c1cn(C(=O)c2cccc(C)c2)c2ccccc12 [2c, Ethyl 1-(3-methylbenzoyl)-1H-indole-3-carboxylate]
inactive	CCOC(=O)c1cn(C(=O)c2cccc(Cl)c2)c2ccccc12 [2f, Ethyl 1-(3-chlorobenzoyl)-1H-indole-3-carboxylate]
lack of activity	Cc1ccc(S(=O)(=O)n2cc(C(=O)Nc3ccccc3)c3ccccc32)cc1 [5f, N-phenyl-1-tosyl-1H-indole-3-carboxamide]
no activity	CCOC(=O)c1cn(C(=O)c2cccc(C)c2)c2cc(Br)ccc12 [7b, Ethyl 6-bromo-1-(3-methylbenzoyl)-1H-indole-3-carboxylate]
no activity	CCOC(=O)c1cn(C(=O)c2ccc(C)cc2)c2ccc(N)cc12 [compound 8, Ethyl 5-amino-1-(4-methylbenzoyl)-1H-indole-3-carboxylate]
no activity	CCOC(=O)c1cn(C(=O)c2ccc(C)cc2)c2ccc(NC(C)=O)cc12 [compound 9, Ethyl 5-acetamido-1-(4-methylbenzoyl)-1H-indole-3-carboxylate]

Source: paper PMC5062748 (Drug development research, 2016)
